# Published values collected from several papers.
# Protocols differ between the studies behind these lines.
# Observed: cell growth or viability
Structure (SMILES),cell line,assay,conditions,IC50
COc1ccc2c(c1)NC(=O)CN2c1nc(C)nc2c1CCC2,A375/TxR,MTS,drug-resistant strain,0.0011 µM
COc1ccc(COc2cc3oc(=O)c4cc(C(C)O)ccc4c3cc2OC)cc1 (stereo not shown),MB002,,7 days,> 10 µM
O=C(N/N=C/c1c(O)ccc2ccccc12)c1cc(-c2ccc3ccccc3c2)n[nH]1,WM278,MTS,24 h,29 µM
COc1cc(Nc2nccc(-c3cnn4nc(OC)ccc34)n2)cc(C(F)(F)F)c1,SW948,ATP luminescence,,3 µM
CC(C)c1cc(-c2n[nH]c(=O)n2-c2ccc3c(ccn3C)c2)c(O)cc1O,BT-474,imaging,24 h,0.412 µM
CC(C)C[C@H](NC(=O)[C@H](Cc1ccccc1)NC(=O)c1cnccn1)B(O)O,SK-LU-1,ATP luminescence,,0.01 µM
O=C(Nc1cccc(CO)c1)c1c[nH]c2ccc(Cl)cc12,SK-N-BE,MTT,,19 µM
CC(=NN=C1SC(C)C(=O)N1C)c1c(O)c2ccccc2oc1=O (stereo not shown),human Skin fibroblast,MTT,48 h,> 100 µM
Oc1ccc(Nc2nc(-c3ccc(Cl)cc3)cs2)cc1,WM278,MTS,24 h,20 µM
O=C(Nc1nnc(-c2cc3ccccc3[nH]2)s1)c1cc2c([nH]c3ccccc32)c(-c2ccccc2)n1,BT-474,MTT,72 h,5.68 µM
Nc1nc2[nH]cc(CCc3ccc(C(=O)N[C@@H](CCC(=O)O)C(=O)O)cc3)c2c(=O)[nH]1,MB002,,7 days,0.0635 µM
CC(=NN=c1[nH]c(C)c(N=Nc2ccccc2)s1)c1c(O)c2ccccc2oc1=O,human Skin fibroblast,MTT,48 h,> 100 µM
COc1cccc(OCCCN)c1-c1cc(Nc2cnc(C#N)cn2)n[nH]1,MB002,,7 days,0.0263 µM
COc1cc([C@@H]2c3cc4c(cc3[C@@H](O[C@@H]3O[C@@H]5CO[C@@H](C)O[C@H]5[C@H](O)[C@H]3O)[C@H]3COC(=O)[C@H]23)OCO4)cc(OC)c1O,human Skin fibroblast,,48 h,5 µM
CCn1c(C)c(N=Nc2ccc(C)cc2)sc1=NN=C(C)c1c(O)c2ccccc2oc1=O,human Skin fibroblast,MTT,48 h,> 100 µM
COc1cc(-c2nc(C(=O)Nc3nnc(-c4cc5ccccc5n4C)s3)cc3c2[nH]c2ccccc23)cc(OC)c1OC,BT-474,MTT,72 h,9.15 µM
Cc1ccc2[nH]c(=O)c3cc(C(=O)NCCCN(C)Cc4ccccc4)sc3c2c1,CFPAC-1,MTT,24 h,16.8 µM
CCN1CCN(Cc2ccc(Nc3ncc(F)c(-c4cc(F)c5nc(C)n(C(C)C)c5c4)n3)nc2)CC1,MB002,,7 days,0.0719 µM
COc1cccc2c1C(=O)c1c(O)c3c(c(O)c1C2=O)C[C@@](O)(C(=O)CO)C[C@@H]3O[C@H]1C[C@H](N)[C@H](O)[C@H](C)O1,BT-474,MTT,72 h,1.82 µM
CC[C@H](C)[C@@H]([C@@H](CC(=O)N1CCC[C@H]1[C@H](OC)[C@@H](C)C(=O)N[C@@H](Cc1ccccc1)C(=O)O)OC)N(C)C(=O)[C@@H](NC(=O)[C@@H](NC)C(C)C)C(C)C,M21,MTT,72 h,> 1 µM
COc1cccc2c1C(=O)c1c(O)c3c(c(O)c1C2=O)C[C@@](O)(C(=O)CO)C[C@@H]3O[C@H]1C[C@H](N)[C@H](O)[C@H](C)O1,BT-474,MTT,48 h,0.8 µg/mL
CCOC(=O)c1sc(=NN=C(C)c2c(O)c3ccccc3oc2=O)n(CC)c1C,human Skin fibroblast,MTT,48 h,> 100 µM
CS(=O)(=O)c1ccc(C(=O)Nc2ccc(Cl)c(-c3ccccn3)c2)c(Cl)c1,HD-MB03,,7 days,> 10 µM
CCOC(=O)c1sc(=NN=C(C)c2c(O)c3ccccc3oc2=O)n(C)c1C,human Skin fibroblast,MTT,48 h,> 100 µM
CCc1cc2c(cc1N1CCC(N3CCOCC3)CC1)C(C)(C)c1[nH]c3cc(C#N)ccc3c1C2=O,MB002,,7 days,0.396 µM
COc1ccc(-c2nc(C(=O)Nc3nnc(-c4cc5ccccc5n4C)s3)cc3c2[nH]c2ccccc23)cc1,BT-474,MTT,72 h,14.1 µM
CCn1c(C)c(C(C)=O)sc1=NN=C(C)c1c(O)c2ccccc2oc1=O,human Skin fibroblast,MTT,48 h,> 100 µM
COc1cccc2c1C(=O)c1c(O)c3c(c(O)c1C2=O)C[C@@](O)(C(=O)CO)C[C@@H]3O[C@H]1C[C@H](N)[C@H](O)[C@H](C)O1,human Skin fibroblast,MTT,48 h,0.16 µM
O=C(Nc1nnc(-c2cc3ccccc3[nH]2)s1)c1cc2c([nH]c3ccccc32)c(-c2ccc(F)cc2)n1,BT-474,MTT,72 h,9.2 µM
C[C@]1(c2nc3c(C(N)=O)cccc3[nH]2)CCCN1,HD-MB03,,7 days,> 10 µM
CC[C@]1(O)C[C@@H]2CN(CCc3c([nH]c4ccccc34)[C@@](C(=O)OC)(c3cc4c(cc3OC)N(C)[C@H]3[C@@](O)(C(=O)OC)[C@H](OC(C)=O)[C@]5(CC)C=CCN6CC[C@]43[C@@H]65)C2)C1,KB 3-1,MTT,,0.0526 µM
O=C(Nc1nnc(-c2cc3ccccc3[nH]2)s1)c1cc2c([nH]c3ccccc32)c(-c2ccc(Cl)cc2)n1,BT-474,MTT,72 h,8.68 µM
N#Cc1ccc(COC[C@H]2O[C@@H](n3c(NCc4ccc(Cl)c(Cl)c4)nc4c(N)ncnc43)[C@H](O)[C@@H]2O)cc1,HD-MB03,,,3.36 µM
CCN1C(=O)C(C)SC1=NN=C(C)c1c(O)c2ccccc2oc1=O (stereo not shown),human Skin fibroblast,MTT,48 h,> 100 µM
O=C(NCc1ccc(CO)cc1)c1c[nH]c2ccc(Cl)cc12,SK-N-BE,MTT,,15 µM
CCn1c(C)c(N=Nc2ccccc2)sc1=NN=C(C)c1c(O)c2ccccc2oc1=O,human Skin fibroblast,MTT,48 h,> 100 µM
O=c1[nH]cc(S(=O)(=O)Nc2cccc(-c3nnc(-c4cccc(Cl)c4)o3)c2)c(=O)[nH]1,SK-MES-1,MTT,24 h,13.9 µM
